An excerpt weighted towards active compounds, which were near 4.7% of everything screened.
MrgX1 ag: activates human MrgX1 receptor signaling; MrgX1-HEK293 cells, Fluo-4 calcium fluorescence, agonist mode; active compounds read high; B-score at 10 µM; hit rate 0.44% among 310,000; AID 588627;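 active = calcium response B-score plate-corrected fluorescence ratio at least 3 library SD, with starting fluorescence B-score inside 5 SD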
Target sequence (Q96LB2 whole entry, looked up): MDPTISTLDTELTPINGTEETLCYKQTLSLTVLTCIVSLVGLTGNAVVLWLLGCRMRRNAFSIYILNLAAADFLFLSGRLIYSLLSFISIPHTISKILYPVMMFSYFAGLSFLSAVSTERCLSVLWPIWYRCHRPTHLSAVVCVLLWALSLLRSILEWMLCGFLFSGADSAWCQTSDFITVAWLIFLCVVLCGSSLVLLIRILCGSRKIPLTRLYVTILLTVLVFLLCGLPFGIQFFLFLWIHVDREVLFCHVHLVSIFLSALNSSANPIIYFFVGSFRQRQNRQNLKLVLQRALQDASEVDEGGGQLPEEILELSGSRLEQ
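Test system: HEK293 cells stably expressing human MrgX1 receptor; Input: fifteen thousand cells per well; Dosing: compound delivered in addition one of three; Schedule: overnight seeding, then 1 h dark dye loading; Technique: Fluo-4 NW calcium fluorescence; Measure: B-scored fluorescence response ratio; Controls: positive and negative controls per plate.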
MrgX1 antagonist: blocks BAM8-22 activation of human MrgX1 receptor; Q96LB2; MRGX1-HEK293 calcium flux, Fluo-4, BAM8-22 antagonism; active compounds read low; B-score at 10 µM; hit rate 1.3% among 310,000; AID 588676;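 active = calcium-response B-score plate-corrected more than 3 library SD below zero, starting fluorescence within 5 deviations, no agonist response on first addition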;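 also: peak minus trough fluorescence over baseline after final BAM8-22 challenge near maximal dose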
KCC2 mod: modulators of human KCC2 chloride dependent transport; Q9H2X9; KCC2 cells, thallium flux FluoZin-2 fluorescence; B-score of Tl+ flux slope (higher = more flux/activation; lower = inhibition) at 10 µM; hit rate 2.2% among 190,000; AID 1456;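 active = thallium flux slope and its plate-corrected score both differing from the plate sample mean at a set confidence after two filtering rounds, in either direction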;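 also: slope of fluorescence scaled to starting intensity during 10 to 20 s after thallium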
RGS4 inh: inhibitors of human RGS4; P49798; HEK293 M3R/RGS4 inducible, Fluo-4 calcium flux; active compounds read high; triggered by carbachol at its EC20; B-score at 10 µM; hit rate 0.45% among 310,000; AID 463165;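 active = B-score, a plate-corrected calcium signal, over three deviations above library mean, with baseline fluorescence within five deviations of library mean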;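 also: RGS4 expression induced by doxycycline in cells with stable M3 receptor; B-score is computed from the integrated fluorescence ratio over baseline after carbachol; higher B-score means a larger calcium signal and so more RGS4 inhibition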
Target sequence (P49798 whole entry, looked up): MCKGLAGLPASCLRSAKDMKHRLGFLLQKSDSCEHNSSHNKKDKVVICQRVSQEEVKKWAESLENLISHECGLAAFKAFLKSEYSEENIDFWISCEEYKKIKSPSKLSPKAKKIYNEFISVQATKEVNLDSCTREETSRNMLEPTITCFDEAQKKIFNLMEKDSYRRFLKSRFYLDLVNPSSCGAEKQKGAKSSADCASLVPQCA
RGS4 pot: potentiators or activators of RGS4; HEK293 M3R/inducible RGS4, carbachol calcium flux Fluo4; active compounds read low; B-score at 10 µM; hit rate 0.92% among 310,000; AID 463111;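 active = B-score of the integrated calcium signal more than 4 SD below the library mean, with starting fluorescence not abnormally high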;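 also: negative B-score means reduced calcium response which marks RGS4 activation or potentiation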
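Assay system: HEK293 FlpIn-TREx cells, stable M3R, doxycycline-inducible RGS4 / Probe or stimulus: carbachol, ECmax concentration / Times: overnight RGS4 induction, 30 min dye load 37 °C, 20 min compound RT / Signal: kinetic calcium fluorescence imaging with Fluo4-AM dye, 2 µM / Measure: Agonist-evoked peak-minus-minimum fluorescence over baseline, integrated ratio, B score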
MrgX1 PAM: allosterically activates human MrgX1 receptor signaling | Q96LB2 | MrgX1-HEK293, Fluo-4 calcium flux, FDSS; active compounds read high | B-score at 10 µM | hit rate 0.63% among 310,000;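 active = plate-corrected calcium response at least 3 library SD above typical, normal starting fluorescence, not activating the receptor alone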;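 also: compound read alongside a low EC10 to EC30 dose of BAM8-22 agonist; peak minus trough fluorescence over baseline measured at the second addition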
KCC2 sec1: KCC2 (human) modulation, secondary assay | shares compounds with KCC2 mod | HEK293-KCC2, thallium flux, FluoZin2 fluorescence; active compounds read high | normalised thallium flux (F/F0 slope) at 10 µM | hit rate 15% among 3,700;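 active = thallium flux slope above the same plate's solvent-only control mean plus 3 SD; inconclusive = the two replicate wells disagree; inactive = no significant difference from solvent-only control wells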
KCC2 bumet counter: bumetanide-insensitive thallium flux in KCC2 cells with ouabain, counter-screen | shares compounds with KCC2 mod | HEK293-KCC2 + bumetanide/ouabain, thallium flux FluoZin2; active compounds read high | normalized thallium flux at 10 µM | hit rate 49% among 3,700 | AID 1714;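 active = thallium entry rate above the same plate's blocked-transporter control wells by more than 3 SD; inconclusive = the two repeat wells disagree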;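 also: raw slope of fluorescence over initial fluorescence between 10 and 20 s after thallium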
KCC2 secondary2: KCC2 (human) modulation, second secondary assay; shares compounds with KCC2 mod; HEK293-KCC2, thallium flux FluoZin2 fluorescence; actives lie on both sides; F/F0 rise rate, 10–20 s post-thallium; normalized thallium flux at 10 µM; hit rate 23% among 3,700;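 active = thallium flux slope more than 3 SD above or below the plate's solvent-only control mean, mostly below; inconclusive = the two repeat wells disagreed; inactive = no significant shift from solvent-only controls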;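 also: raw slope with 0.1% DMSO as baseline and bumetanide as block control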
HEK293 Tl flux: acts in parental HEK cells, KCC2 counter-screen; thallium flux rate (normalised fluorescence) at 10 µM; HEK293 parental cells, thallium flux FluoZin2, ouabain; baseline-ratio fluorescence slope, 10–20 s after thallium; shares compounds with KCC2 mod; AID 1716; hit rate 46% among 3,700;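 active = thallium flux rate significantly above the same plate's solvent-only control wells, beyond their mean plus 3 SD; inconclusive = the two replicate wells gave conflicting results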
KCC2 ouabain: confirmation of human KCC2 modulators with ouabain. HEK293-KCC2, thallium flux FluoZin2 fluorescence; bidirectional: low = inhibitor, high = activator. shares compounds with KCC2 mod. hit rate 48% among 3,700. raw Tl+ flux slope (below DMSO = inhibition, above = activation) at 10 µM;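 active = thallium flux slope beyond 3 SD from same-plate DMSO control mean in most replicates, usually higher, sometimes lower; inconclusive = repeat tests gave conflicting results; inactive = no significant difference from controls in most replicates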;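 also: slope of initial-normalized fluorescence between seconds 10 and 20 after thallium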
HEK293 Tl flux2: parental HEK flux effect, counter-screen 2; shares compounds with KCC2 mod; HEK293 parental, thallium flux FluoZin-2 fluorescence slope; thallium flux slope at 10 µM; hit rate 33% among 3,700; AID 1718;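 active = thallium flux slope above the same plate's solvent-control mean plus 3 SD in both duplicate wells; inconclusive = duplicate wells that disagreed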;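 also: run without ouabain in cells lacking the KCC2 cotransporter; slope of fluorescence scaled to its starting value between 10 and 20 s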
* hit, by the source's call; i = inactive; ? = inconclusive; · = not tested or not shown.

SMILES	MrgX1 ag	MrgX1 antagonist	KCC2 mod	RGS4 inh	RGS4 pot	MrgX1 PAM	KCC2 sec1	KCC2 bumet counter	KCC2 secondary2	HEK293 Tl flux	KCC2 ouabain	HEK293 Tl flux2
CC1(C(=O)O)CCC(C(=O)Nc2ccc(OC(F)(F)Cl)cc2)C1(C)C (configuration not stated)	i	i	·	i	i	i	·	·	·	·	·	·
C=C(C(=O)Nc1ccccc1)c1ccc(C)cc1	i	i	·	i	i	i	·	·	·	·	·	·
CSc1ccc(NC(=O)NCCN2CCc3ccccc3C2)cc1	i	i	-3.89*	i	i	i	0.0145	0.00506	0.0249*	0.00724	0.0151	0.00987
N#Cc1c(NC(=S)NC(=O)Cc2cccs2)sc2c1CCCCC2	i	i	7.41*	i	i	i	0.00856	0.0197*	0.0282	0.00934*	?	0.00991
COc1ccc(N2CCN(CCC(O)c3ccc4ccccc4c3)CC2)cc1 (configuration not stated)	i	i	·	i	i	i	·	·	·	·	·	·
COc1cc(NC(=S)NC(=O)c2ccco2)ccc1NC(=O)C(C)C	i	i	5.17*	i	i	i	0.00988	0.012*	0.0306	0.012*	?	0.0114
COc1ccc(S(=O)(=O)NCC(c2ccco2)N2CCc3ccccc32)cc1 (configuration not stated)	i	i	·	i	i	i	·	·	·	·	·	·
CCOc1ccccc1C(=O)NC1CC2CCCC(C1)N2Cc1nnnn1Cc1ccco1 (configuration not stated)	i	i	-4.02*	i	i	i	0.00621	0.00537	0.0311	0.00593	?	0.0095
COc1cc(SC)ccc1C(=O)NCC1CCCCC1	i	i	·	i	i	i	·	·	·	·	·	·
COCCN(C(=O)CCC(=O)Nc1ccccn1)C(C(=O)NCCC(C)C)c1ccc(F)cc1 (configuration not stated)	i	i	·	i	i	i	·	·	·	·	·	·
Cc1nn2c(NC(C)C)c3c(nc2c1-c1ccccc1)CCC3	i	i	-1.56	i	i	i	·	·	·	·	·	·
O=C(NC(=S)Nc1ccc(N2CCN(C(=O)c3ccccc3)CC2)cc1)c1cccs1	i	i	3.38*	i	i	i	0.0103	0.00968*	0.0333	0.0105*	0.0203	0.0117
O=C(Nc1ccc(Cl)c(Cl)c1)N(CCCN1CCOCC1)Cc1cccs1	i	i	-3.01*	i	i	i	0.0098	0.00634	0.0331	0.00702	0.0211	0.0109
COCCCNc1nc(N)c([N+](=O)[O-])c(N2CCCCCC2)n1	i	i	·	i	i	i	·	·	·	·	·	·
Cc1oc(-c2ccc(Cl)cc2)nc1CS(=O)CC(=O)NCc1cccs1 (configuration not stated)	i	i	-3.6*	i	i	i	0.00647	0.00644	0.0283	0.00686	0.0173	0.00968
NCC1CC2c3ccccc3C1c1ccccc12 (configuration not stated)	i	i	·	i	i	i	·	·	·	·	·	·
